≈ marks a conversion by molar mass, not a printed value. Calls of active or inactive are those of the source.
Assays:
[1] = tested on: Superoxide dismutase [Cu-Zn] (Homo sapiens), P00441 [G94A]; assay: Inhibition of SOD1 G93A mutant aggregation-induced cytotoxicity in rat PC12 cells assessed as cell viability incubated for 24 hrs and measured 72 hrs post compound dose by cytotoxicity protection assay; format: cell-based; details: PC-12
In short: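 PC12 cells expressing G93A SOD1-YFP fusion seeded 15000 cells/well, grown 24 h before dosing. 12-point dose response, top 32 μM, twofold dilutions. After 24 h, MG132 added (100 nM final). Viability measured 48 h later with Calcein-AM (1 μM final, 20 min, room temperature) fluorescence. EC50 derived from dose-response.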

Cerebral cortex neuron = assay: Cytoprotection in rat Primary cortical neurons incubated for 24 hrs and measured 72 hrs post compound dose by cytotoxicity protection assay; format: functional, cell-based
In short: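 Primary cortical neurons from E18 Sprague-Dawley or Fischer 344 rat brain, dissociated with papain (2 mg/mL, 30 min, 37 °C), plated on poly-D-lysine at 20,000 cells/well, cultured 5 days (~90% neurons). Six-point dose response from 100 μM top, roughly one-third dilutions; 24 h pre-incubation, then MG132 100 nM. Viability read 48 h later by Calcein-AM (1 μM, 20 min, RT) fluorescence. Active = viability ≥5 SD above MG132 controls.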

[2] = Drug metabolism in rat liver microsomes at 15 uM after 20 mins in presence of NADPH; format: ADME, Microsome; details: read-out: Drug metabolism
In short: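 Rat liver microsomes (1 mg/mL protein) in PBS pH 7.4 with NADPH-regenerating system (1.3 mM NADP+, 3.3 mM glucose-6-phosphate, 0.4 U/mL G6PDH, 3.3 mM MgCl2). Compound at 15 μM, 37 °C for 0 and 20 min. HPLC on C18 (acetonitrile/water 25/75, 0.1% TFA). Peak-area response ratio to internal standard, normalised to t = 0.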

Liver microsomes [3] = assay: Drug metabolism in rat liver microsomes assessed as sulfoxide metabolite formation at 15 uM incubated for 5 to 60 mins in presence of NADPH by HPLC analysis; format: ADME, Microsome
In short: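 Substrate (15 μM) incubated at 37 °C with rat liver microsomes plus NADPH-regenerating system for 0–60 min. Reaction stopped with acetonitrile, chilled at −78 °C, centrifuged. Supernatant run on isocratic HPLC (acetonitrile/water 25/75, 0.1% TFA). Sulfoxide identified against synthetic sulfoxide and sulfone standards (10 μM) by retention time.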

Liver microsomes [4] = assay: Drug metabolism in rat liver microsomes assessed as sulfoxide metabolite formation at 5 uM incubated for 10 to 60 mins in presence of NADPH by HPLC analysis LC/MS/MS analysis; format: ADME, Microsome
In short: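 Duplicate incubations at 5 μM with or without rat liver microsomes, with and without NADPH, for 0, 10, 20, 40 and 60 min. Protein precipitated with acetonitrile containing internal standard. Supernatant analysed by LC/MS/MS (C18, acetonitrile-water gradient, ESI, MRM). Controls lacked microsomes or compound.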

Mus musculus [5] = assay: Neuroprotective activity in SOD1 G93A mutant B6SJL mouse ALS model assessed as extension of life span at 16 mg/kg; format: functional
Mus musculus [6] = assay: Neuroprotective activity in SOD1 G93A mutant B6SJL mouse ALS model assessed as extension in life span at 22 mg/kg; format: functional
[7] = Intrinsic clearance in human microsomes at 5 uM incubated for 1 hr at 37 degC in presence of NADPH; format: ADME, Microsome
[8] = Half life in human microsomes at 5 uM incubated for 1 hr at 37 degC in presence of NADPH; format: ADME, Microsome
[9] = Intrinsic clearance in human microsomes at 5 uM incubated for 1 hr at 37 degC in absence of NADPH; format: ADME, Microsome
[10] = Intrinsic clearance in mouse microsomes at 5 uM incubated for 1 hr at 37 degC in presence of NADPH; format: ADME, Microsome
[11] = Half life in mouse microsomes at 5 uM incubated for 1 hr at 37 degC in presence of NADPH; format: ADME, Microsome
[12] = Aqueous solubility of the compound in PBS after 45 mins; format: physicochemical
[13] = Aqueous solubility of the compound in PBS after 16 hrs; format: physicochemical
[14] = (§1) Apparent permeability from apical to basolateral side in human Caco2 cells; format: ADME, cell-based; details: Caco-2
[15] = (§2) Apparent permeability from basolateral to apical side in human Caco2 cells; format: ADME, cell-based; details: Caco-2
[16] = Efflux ratio of permeability from basolateral to apical side over apical to basolateral side in human Caco2 cells; format: ADME, cell-based; details: Caco-2
Caco-2 [17] = assay: as §1; format: ADME, cell-based
Caco-2 [18] = assay: as §2; format: ADME, cell-based

Chain of Superoxide dismutase [Cu-Zn] (Homo sapiens), P00441 [G94A] (P00441 whole entry G94A, the tested form may be a part): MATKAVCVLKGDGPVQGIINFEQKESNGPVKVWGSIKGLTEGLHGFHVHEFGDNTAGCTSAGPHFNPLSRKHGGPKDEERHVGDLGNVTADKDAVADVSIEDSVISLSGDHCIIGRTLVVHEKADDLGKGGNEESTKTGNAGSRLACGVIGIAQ

What does the source list for O=c1cc(CSc2c(Cl)cccc2Cl)[nH][nH]1?
Activity [1]: 100%; Activity (Cerebral cortex neuron): Active

For O=c1cc(COc2cccc(-c3ccccc3)c2)[nH][nH]1, which Activity [1] is on record?
Its Activity is 100%.

Which Activity [1] does the source give for CCc1cccc(OCc2cc(=O)[nH][nH]2)c1 here?
Its Activity is 100%.

For Cc1cc([S+]([O-])Cc2cc(=O)[nH][nH]2)c(C)cc1Cl (stereo not drawn), which Activity [1] is on record?
The Activity was 100%.

For O=c1cc(CSc2cc(Cl)cc(Cl)c2)[nH][nH]1, which Activity [1] is on record?
Its Activity is 100%.

With O=c1cc(COc2cc(F)cc(F)c2)[nH][nH]1 as the compound, how does the Activity [1] read?
The Activity was 100%.

Which Activity [1] does the source give for O=c1cc(CSc2ccc(Cl)cc2)[nH][nH]1 here?
Its Activity is 100%.

What about the metabolised at 20 min, 15 µM [2] of the same compound?
The metabolised at 20 min, 15 µM was 88%.

What about the Drug metabolism (Liver microsomes [3]) of the same compound?
The Drug metabolism was “Active”.

What about the Drug metabolism (Liver microsomes [4]) of the same compound?
The Drug metabolism was “Active”.

Which metabolised at 20 min, 15 µM [2] does the source give for Cc1cc(-c2ccccc2)nnc1NCCN1CCOCC1 [MINAPRINE] here?
Its metabolised at 20 min, 15 µM is 41%.

Which Activity [1] does the source give for CC(C)(C)c1cccc(OCc2cc(=O)[nH][nH]2)c1 here?
Its Activity is 100%.

For O=c1cc(CS(=O)(=O)c2ccc(Cl)cc2)[nH][nH]1, which Activity [1] is on record?
The Activity was 100%.

Which Activity [1] does the source give for Cc1cc(S(=O)(=O)Cc2cc(=O)[nH][nH]2)c(C)cc1Cl here?
The Activity was 100%.

With O=c1cc(COc2cccc(Br)c2)[nH][nH]1 as the compound, how does the Activity [1] read?
The Activity was 100%.

Which Activity [1] does the source give for O=c1cc(C[S+]([O-])c2ccc(Cl)cc2)[nH][nH]1 (stereo not drawn) here?
The Activity was 35%.

For Nc1nc2ccc(OC(F)(F)F)cc2s1 [RILUZOLE], which Activity (Mus musculus [5]) is on record?
Its Activity is 7.5%.

And the Activity (Mus musculus [6])?
The Activity was 11%.

Which Activity [1] does the source give for O=c1cc(COc2cc(C(F)(F)F)cc(C(F)(F)F)c2)[nH][nH]1 here?
Its Activity is 100%.

With O=c1cc(CS(=O)(=O)c2cc(Cl)cc(Cl)c2)[nH][nH]1 as the compound, how does the Activity [1] read?
The Activity was 100%.

And the CLint scaled at 5 µM [7]?
Its CLint scaled at 5 µM is 4.5 mL/min/kg.

And the half-life at 5 µM [8]?
Its half-life at 5 µM is greater than 1 h.

What about the CLint scaled at 5 µM [9] of the same compound?
The CLint scaled at 5 µM was 1.3 mL/min/kg.

What about the CLint scaled at 5 µM [10] of the same compound?
The CLint scaled at 5 µM was 15.3 mL/min/kg.

What about the half-life at 5 µM [11] of the same compound?
The half-life at 5 µM was greater than 1 h.

And the solubility at 0.75 h ([12]; PBS)?
Its solubility at 0.75 h is no less than 500 µM.

What about the solubility at 16 h ([13]; PBS) of the same compound?
Its solubility at 16 h is no less than 500 µM.

And the Papp A→B [14]?
Its Papp A→B is 27 ×10⁻⁶ cm/s.

And the Papp B→A [15]?
Its Papp B→A is 4.4 ×10⁻⁶ cm/s.

What about the efflux ratio [16] of the same compound?
The efflux ratio was 0.2.

What about the Activity (Cerebral cortex neuron) of the same compound?
Its Activity is “Active”.

Which Activity [1] does the source give for CCc1ccc(OCc2cc(=O)[nH][nH]2)cc1 here?
The Activity was 100%.

For O=c1cc(COc2cc(-c3ccccc3)cc(-c3ccccc3)c2)[nH][nH]1, which Activity [1] is on record?
Its Activity is 100%.

Which Activity [1] does the source give for O=c1cc(COc2ccc(Cl)cc2)[nH][nH]1 here?
Its Activity is 100%.

What about the t1/2 ([8]; 1 h, 5 µM) of the same compound?
The t1/2 was 2.32 h.

What about the t1/2 ([11]; 1 h, 5 µM) of the same compound?
Its t1/2 is 2.38 h.

And the solubility ([12]; buffer, 0.75 h)?
The solubility was 250 µM (≈ 56.2 µg/mL).

What about the solubility ([13]; buffer, 16 h) of the same compound?
The solubility was 250 µM (≈ 56.2 µg/mL).

And the Papp (Caco-2 [17])?
The Papp was 43 ×10⁻⁶ cm/s.

What about the Papp (Caco-2 [18]) of the same compound?
Its Papp is 28 ×10⁻⁶ cm/s.

And the efflux ratio [16]?
Its efflux ratio is 0.6.

Which Activity [1] does the source give for O=c1cc(COc2cc(Br)cc(Br)c2)[nH][nH]1 here?
Its Activity is 100%.
